Measured values pooled from the literature.
Compare with care: the assays were run in different laboratories.
Target: Serine/threonine-protein kinase 3 (STK3, Homo sapiens, UniProt Q13188)
One construct used (Q13188 1-491): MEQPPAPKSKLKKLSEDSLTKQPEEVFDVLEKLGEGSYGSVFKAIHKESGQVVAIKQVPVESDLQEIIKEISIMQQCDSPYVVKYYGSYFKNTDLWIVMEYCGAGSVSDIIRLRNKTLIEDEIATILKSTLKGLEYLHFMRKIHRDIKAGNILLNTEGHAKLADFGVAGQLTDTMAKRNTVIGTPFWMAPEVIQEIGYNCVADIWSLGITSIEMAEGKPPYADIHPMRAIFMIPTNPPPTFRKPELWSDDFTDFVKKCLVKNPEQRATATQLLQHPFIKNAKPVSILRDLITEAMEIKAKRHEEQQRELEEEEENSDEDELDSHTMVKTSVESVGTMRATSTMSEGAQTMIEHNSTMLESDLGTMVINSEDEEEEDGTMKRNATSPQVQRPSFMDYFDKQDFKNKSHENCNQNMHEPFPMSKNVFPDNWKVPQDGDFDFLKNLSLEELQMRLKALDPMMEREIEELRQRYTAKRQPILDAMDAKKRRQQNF

With `CO[C@@H](C)c1c(Nc2ccc([C@H](N(C)C(=O)C3CCS(=O)(=O)CC3)C(F)(F)F)cc2)cnc2cc(Cl)nn12` the remaining binding was 92% (cell-free assay; competition with immobilised ligand; 1 µM).
For `CN1CCC2(CC1)NC(=O)c1c(c3ccc(Cl)c(Cl)c3n1C)C2C#N` (racemic), the ΔTm was -0.2 °C (thermal stability; DSF; 10 µM).
The inhibition of `Cc1ccc(Nc2nccc(N(C)c3ccc4c(C)n(C)nc4c3)n2)cc1S(N)(=O)=O` is reported as 1% (cell-free assay; inhibitor; 0.3 µM).
For `Cc1ccc(C(=O)NCc2ccsc2)cc1C#Cc1cn(C(C)C)c2ncnc(N)c12`, the activity vs control was 78% (enzyme activity; inhibitor; 1 µM).
`Cn1c2c(Cl)c(Cl)ccc2c2cc(N)[nH]c(=O)c21` gave a ΔTm of 2.2 °C (thermal stability; DSF; 10 µM).
For `Cc1cc(-n2nc(Cc3cc(F)cc(C(F)(F)F)c3)nc2C)ccc1C(N)=O`, the remaining binding was 100% (cell-free assay; competition with immobilised ligand; 1 µM).
For `CCCOc1ccc(OC)c(F)c1C(=O)c1ccc(C(=O)N[C@@H]2CNC[C@H]2NC(=O)c2ccc3[nH]ncc3c2)cc1`, the remaining activity was 85% (enzyme activity; inhibitor; 10 µM).
`C[C@H](c1cccc(C#N)c1)n1cc(Cl)cc(C(N)=O)c1=N` has a remaining binding of 84% (cell-free assay; competition with immobilised ligand; 1 µM).
With `CNC(=O)c1cc(Oc2ccc(NC(=O)Nc3ccc(Cl)c(C(F)(F)F)c3)cc2)ccn1` the inhibition was -8% (cell-free assay; inhibitor; 10 µM).
The inhibition of `CNCc1ccc(-c2cc(-c3nc(-c4ccc(S(=O)(=O)C(C)C)cc4)cnc3N)on2)cc1` is reported as 18% (enzyme activity; inhibitor; 0.4 µM).
For `Cc1ccc(NC(=O)c2ccc(CN3CCN(C)CC3)cc2)cc1Nc1nc(-c2cccnc2)cs1`, the remaining signal was 94.4% (cell-free assay; 0.5 µM).
`Cc1ccc(NC(=O)c2ccc(C)c(C(F)(F)F)c2)cc1C#Cc1nn(C2CCC(O)CC2)c2ncnc(N)c12` (stereo not shown) gave a remaining signal of 63% (cell-free assay; 10 µM).
For `FC(F)(F)Oc1cccc(-c2cnc3ccc(-c4ccncc4)nn23)c1`, the activity vs control was 75% (enzyme activity; inhibitor; radiometric; 1 µM).
The activity vs control of `Cc1cc(NC(=O)c2cccc3cc(-c4cccc5[nH]nc(N)c45)ccc23)ccc1F` is reported as 98% (enzyme activity; inhibitor; 0.1 µM).
The remaining activity of `Cc1ccc(C(=O)Nc2ccc(CN3CCN(C)CC3)c(C(F)(F)F)c2)cc1C#Cc1cnc2cccnn12` is reported as 97% (enzyme activity; inhibitor; 23.5 nM).
The remaining signal of `COc1cc2c(N3CCN(C(=O)Nc4ccc(OC(C)C)cc4)CC3)ncnc2cc1OCCCN1CCCCC1` is reported as 94.7% (cell-free assay; 0.5 µM).
For `FC(F)c1nc2ccccc2n1-c1nc(N2CCOCC2)nc(N2CCOCC2)n1`, the remaining activity was 92% (enzyme activity; inhibitor; 10 µM).
`CCN1CCN(Cc2ccc(NC(=O)c3ccc(C)c(Oc4ccnc5[nH]ccc45)c3)cc2C(F)(F)F)CC1` has an inhibition of -58.9% (target engagement in cells; inhibitor; chemoproteomics; Huh-7; 1 µM).
`NS(=O)(=O)c1cc(NC(=O)C2(c3ccccc3Cl)CC2)ccc1Oc1cccc(Cl)c1` gave a remaining binding of 94% (cell-free assay; competition with immobilised ligand; 1 µM).
With `Nc1nc(Nc2ccccc2)sc1C(=O)c1c(F)cccc1F` the remaining activity was 40% (enzyme activity; inhibitor; 10 µM).
For `CCCS(=O)(=O)Nc1ccc(F)c(C(=O)c2c[nH]c3ncc(-c4ccc(Cl)cc4)cc23)c1F`, the inhibition was < 10% (enzyme activity; inhibitor; 1 µM).
`CCN1CCC2(CC1)NC(=O)c1c(c3ccc(Cl)c(Cl)c3n1C)C2C#N` (racemic) gave a ΔTm of -0.1 °C (thermal stability; DSF; 10 µM).
With `COc1ccc2cc(OCC3(C(=O)O)CN(C(=O)c4ccc(F)cc4)C3)ccc2c1` the remaining binding was 100% (cell-free assay; competition with immobilised ligand; 1 µM).
For `Cc1cnc(NC2CCOCC2)nc1-n1cnc(C(=O)NC(CN)c2cc(F)cc(Cl)c2)c1` (stereo not shown), the remaining activity was 108% (enzyme activity; inhibitor; radiometric; 1 µM).
For `O=C1Nc2ccc(Cl)cc2C1=Cc1cc(Cl)c(O)c(Cl)c1`, the remaining signal was 31.6% (cell-free assay; 0.5 µM).
The ΔTm of `N#CC1c2c([nH]c3c(Cl)c(Cl)ccc23)C(=O)NC12CCCCC2` (racemic) is reported as 0.6 °C (thermal stability; DSF; 10 µM).
With `CS(=O)(=O)CCNCc1ccc(-c2ccc3ncnc(Nc4ccc(OCc5cccc(F)c5)c(Cl)c4)c3c2)o1` the remaining signal was 93.7% (cell-free assay; 0.5 µM).
For `O=C(Nc1cnn(-c2csc(C(=O)NC3COC3)c2)c1)Nc1c(F)cccc1Cl`, the remaining activity was 93.2% (enzyme activity; inhibitor; 5 µM).
`CC/C(=N\NC(=O)NCc1cccc(O)c1)c1ccc(O)c(C)c1O` gave an inhibition of -0.5% (enzyme activity; inhibitor; 0.1 µM).
`O=C(N[C@H]1CCCCC/C=C\C2C[C@@]2(C(=O)O)NC(=O)[C@@H]2C[C@@H](Oc3ccncc3)CN2C1=O)OC1CCCC1` (stereo partly shown) has a remaining binding of 76% (binding; competition with immobilised ligand; 1 µM).
`CCN(CC)c1ccc(C2=NNC(=O)CC2C)cc1[N+](=O)[O-]` (stereo not shown) has a remaining activity of 87% (enzyme activity; inhibitor; 10 µM).
`COc1cc(Nc2cnc(C#N)c(O[C@H](C)CN(C)C)n2)ncc1-c1cnn(C)c1` has a remaining activity of 67% (enzyme activity; inhibitor; radiometric; 1 µM).
For `O=C(O)[C@@H]1[C@@H](Cn2nnc3ccccc3c2=O)CC[C@H]1C(=O)c1ccc(OCCC2CCOCC2)cc1`, the remaining binding was 100% (cell-free assay; competition with immobilised ligand; 1 µM).
`Cn1c2c(c3ccc(Cl)c(Cl)c31)C(C#N)C1(CCNCC1)NC2=O` (racemic) has a ΔTm of 0.3 °C (thermal stability; DSF; 10 µM).
`CC(C)(C)c1nc(-c2cccc(NS(=O)(=O)c3c(F)cccc3F)c2F)c(-c2ccnc(N)n2)s1` has a remaining activity of 94% (enzyme activity; inhibitor; radiometric; 1 µM).
For `CN1CCN(c2cnc3c(C4CCN(C(=O)c5ccc(OC(F)(F)F)cc5N)CC4)ncnc3c2)CC1`, the remaining binding was 82% (cell-free assay; competition with immobilised ligand; 1 µM).
For `COc1cc2ncnc(Nc3ccc(Oc4ccccc4)cc3C)c2cc1OC`, the inhibition was -4% (enzyme activity; inhibitor; 1 µM).
